Assay results reported in ChEMBL document CHEMBL1142735, “Discovery of a new series of centrally active tricyclic isoxazoles combining serotonin (5-HT) reuptake inhibition with alpha2-adrenoceptor blocking activity” (J Med Chem, 2005).

Tests used:
Rattus norvegicus [1] = assay: Effective dose concentration for antagonism ofpCA-Induced excitation was determined by subcutaneous administration; assay type: functional, organism-based
Outline: (§1)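 Male Wistar rats (200-250 g), fasted overnight, given test compound or solvent sc before challenge. Loss of righting induced by medetomidine 0.10 mg/kg iv; reversal means no loss of righting. Excitation induced by pCA 5 mg/10 mL/kg sc and scored 0-3 over 15 min starting 45 min after pCA; inhibition means score <2.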

Rattus norvegicus [2] = assay: Effective dose concentration for reversal of medetomidine-Induced loss of righting was determined by subcutaneous administration; assay type: functional, organism-based; outline: as §1
[3] = target: Sodium-dependent serotonin transporter (Homo sapiens, UniProt P31645); assay: Binding affinity for serotonin transporter
Outline: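 Human platelet membranes (50 µg protein) in 50 mM Tris-HCl pH 7.4 with 120 mM NaCl and 5 mM KCl. Competition against [3H]paroxetine (0.5 nM), 60 min at 25 °C. Nonspecific binding defined with imipramine (1 µM). Filtration over 0.1% PEI-presoaked GF/B, washed with incubation buffer. Sigmoidal fit of specific binding; Ki via Cheng-Prusoff.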

[4] = target: T1, Alpha-2C adrenergic receptor (Homo sapiens, UniProt P18825); assay: Binding affinity for alpha-2C adrenergic receptor
T1 sequence (P18825 whole entry): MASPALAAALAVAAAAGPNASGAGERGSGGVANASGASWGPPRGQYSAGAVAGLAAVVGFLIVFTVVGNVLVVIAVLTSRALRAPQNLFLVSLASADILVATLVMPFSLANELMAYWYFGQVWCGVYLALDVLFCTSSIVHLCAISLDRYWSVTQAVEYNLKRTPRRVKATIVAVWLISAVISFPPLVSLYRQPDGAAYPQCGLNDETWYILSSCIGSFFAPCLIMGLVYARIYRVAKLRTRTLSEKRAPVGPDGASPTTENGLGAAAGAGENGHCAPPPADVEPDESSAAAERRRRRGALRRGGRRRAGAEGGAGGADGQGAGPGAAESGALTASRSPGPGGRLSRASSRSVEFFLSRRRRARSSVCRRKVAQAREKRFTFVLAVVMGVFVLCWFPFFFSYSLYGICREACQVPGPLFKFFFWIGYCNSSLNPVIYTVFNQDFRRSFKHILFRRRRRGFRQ
Outline: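 Human alpha2C receptor stably expressed in CHO cell membranes (5-10 µg protein) in 25 mM glycylglycine, pH 7.6. Competition against [3H]rauwolscine (1 nM), 30 min at 25 °C. Nonspecific binding defined with spiroxatrine (1 µM). Rapid filtration over GF/B, washed with ice-cold 50 mM Tris-HCl pH 8.0, scintillation counting. Sigmoidal curves fitted; Ki by Cheng-Prusoff.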

Rattus norvegicus [5] = assay: Effective dose for antagonism ofpCA-Induced excitation was determined by oral administration; assay type: functional
Outline: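 Oral pretreatment of overnight-fasted male Wistar rats (200-250 g), then medetomidine 0.10 mg/kg iv (reversal means no loss of righting) or pCA 5 mg/kg sc (excitation scored 0-3 over 15 min from 45 min after pCA; inhibition means score <2). Doses taken from a geometric series.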

[6] = target: 5-hydroxytryptamine receptor 2A (Homo sapiens, UniProt P28223); assay: Inhibition of [125I]- R91150 binding to 5-hydroxytryptamine 2A receptor
Outline: (§2)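 Radioligand competition binding on membranes from cell lines carrying the human target, incubated with the labelled ligand under optimized conditions. Separation by filtration, except α1A and D3, which used scintillation proximity assay.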

[7] = target: T2, Adrenergic receptor alpha-1 (Homo sapiens, UniProt P35348+P25100+P35368); assay: Inhibition of [3H]- prazosin binding to alpha-1 adrenergic receptor; assay type: protein assay; outline: as §2
T2 sequence (P35348 whole entry): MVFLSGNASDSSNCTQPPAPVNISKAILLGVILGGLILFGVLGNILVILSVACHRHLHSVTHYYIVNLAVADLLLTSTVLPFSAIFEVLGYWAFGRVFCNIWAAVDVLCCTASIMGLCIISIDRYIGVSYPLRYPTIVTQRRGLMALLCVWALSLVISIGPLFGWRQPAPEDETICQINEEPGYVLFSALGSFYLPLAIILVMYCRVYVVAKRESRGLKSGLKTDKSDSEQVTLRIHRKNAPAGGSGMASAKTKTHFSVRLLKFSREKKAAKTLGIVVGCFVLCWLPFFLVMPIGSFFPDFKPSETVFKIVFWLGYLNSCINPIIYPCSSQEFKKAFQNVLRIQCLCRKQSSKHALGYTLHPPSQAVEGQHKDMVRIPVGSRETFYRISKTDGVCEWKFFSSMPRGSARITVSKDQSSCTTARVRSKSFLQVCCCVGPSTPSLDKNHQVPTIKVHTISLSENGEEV
T2 sequence (P25100 whole entry): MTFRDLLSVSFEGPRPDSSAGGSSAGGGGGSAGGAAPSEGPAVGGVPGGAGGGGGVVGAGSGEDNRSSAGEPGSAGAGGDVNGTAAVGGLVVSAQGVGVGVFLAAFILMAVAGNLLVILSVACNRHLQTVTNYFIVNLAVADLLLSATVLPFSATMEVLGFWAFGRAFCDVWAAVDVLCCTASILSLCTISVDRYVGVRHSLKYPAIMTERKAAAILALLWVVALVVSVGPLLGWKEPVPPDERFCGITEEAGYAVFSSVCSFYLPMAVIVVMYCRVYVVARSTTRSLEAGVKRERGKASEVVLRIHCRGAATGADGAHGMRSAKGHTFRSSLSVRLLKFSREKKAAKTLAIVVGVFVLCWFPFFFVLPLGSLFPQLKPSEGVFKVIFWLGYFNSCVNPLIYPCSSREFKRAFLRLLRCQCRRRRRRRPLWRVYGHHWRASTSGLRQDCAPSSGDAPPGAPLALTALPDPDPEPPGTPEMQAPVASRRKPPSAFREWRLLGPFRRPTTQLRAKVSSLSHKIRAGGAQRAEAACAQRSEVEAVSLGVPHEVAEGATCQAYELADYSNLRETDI
T2 sequence (P35368 whole entry): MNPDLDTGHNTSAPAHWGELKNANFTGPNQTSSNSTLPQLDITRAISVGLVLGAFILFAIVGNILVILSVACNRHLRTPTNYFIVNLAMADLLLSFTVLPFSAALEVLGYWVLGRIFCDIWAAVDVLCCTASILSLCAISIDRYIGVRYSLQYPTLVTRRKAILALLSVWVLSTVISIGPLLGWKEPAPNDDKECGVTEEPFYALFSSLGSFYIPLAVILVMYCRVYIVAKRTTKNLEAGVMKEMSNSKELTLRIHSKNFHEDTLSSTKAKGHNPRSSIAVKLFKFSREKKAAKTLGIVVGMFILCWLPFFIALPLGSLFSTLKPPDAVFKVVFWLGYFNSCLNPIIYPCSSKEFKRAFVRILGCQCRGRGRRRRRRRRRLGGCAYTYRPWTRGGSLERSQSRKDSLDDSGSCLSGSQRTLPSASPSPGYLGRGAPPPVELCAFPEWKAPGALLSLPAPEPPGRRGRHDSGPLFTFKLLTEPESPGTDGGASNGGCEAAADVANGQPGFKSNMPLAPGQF

[8] = target: Norepinephrine transporter (Rattus norvegicus, UniProt Q9WTR4); assay: Inhibition of [3H]-nisoxetine binding to Norepinephrine transporter from rat cortex
Outline: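 Radioligand competition on rat cortex membranes, incubated under optimized conditions. Stopped by rapid filtration. Ki by Cheng-Prusoff.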

[9] = target: Sodium-dependent dopamine transporter (Rattus norvegicus, UniProt P23977); assay: Inhibition of [3H]WIN-35428 binding to Dopamine transporter of rat striatum; assay type: tissue-based
Outline: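 Competition binding using rat striatum membranes incubated with the radioligand under optimized conditions, separated by filtration.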

[10] = target: T3, 5-hydroxytryptamine receptor 1A (Homo sapiens, UniProt P08908); assay: Inhibition of [3H]8-OH-DPAT binding to 5-hydroxytryptamine 1A receptor; outline: as §2
T3 sequence (P08908 whole entry): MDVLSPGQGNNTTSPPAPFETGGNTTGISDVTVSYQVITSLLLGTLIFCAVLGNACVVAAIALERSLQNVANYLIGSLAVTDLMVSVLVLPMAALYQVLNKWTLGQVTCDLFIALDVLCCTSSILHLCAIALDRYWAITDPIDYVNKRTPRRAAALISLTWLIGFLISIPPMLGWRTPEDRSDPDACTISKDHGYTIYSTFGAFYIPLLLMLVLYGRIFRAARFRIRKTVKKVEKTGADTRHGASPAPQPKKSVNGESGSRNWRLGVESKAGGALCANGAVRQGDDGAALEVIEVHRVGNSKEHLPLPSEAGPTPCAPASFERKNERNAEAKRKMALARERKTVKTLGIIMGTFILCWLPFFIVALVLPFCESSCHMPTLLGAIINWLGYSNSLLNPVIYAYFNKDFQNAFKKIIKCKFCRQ

[11] = target: T4, 5-hydroxytryptamine receptor 2C (Homo sapiens, UniProt P28335); assay: Inhibition of [3H]- mesulergine binding to 5-hydroxytryptamine 2C receptor; outline: as §2
T4 sequence (P28335 whole entry): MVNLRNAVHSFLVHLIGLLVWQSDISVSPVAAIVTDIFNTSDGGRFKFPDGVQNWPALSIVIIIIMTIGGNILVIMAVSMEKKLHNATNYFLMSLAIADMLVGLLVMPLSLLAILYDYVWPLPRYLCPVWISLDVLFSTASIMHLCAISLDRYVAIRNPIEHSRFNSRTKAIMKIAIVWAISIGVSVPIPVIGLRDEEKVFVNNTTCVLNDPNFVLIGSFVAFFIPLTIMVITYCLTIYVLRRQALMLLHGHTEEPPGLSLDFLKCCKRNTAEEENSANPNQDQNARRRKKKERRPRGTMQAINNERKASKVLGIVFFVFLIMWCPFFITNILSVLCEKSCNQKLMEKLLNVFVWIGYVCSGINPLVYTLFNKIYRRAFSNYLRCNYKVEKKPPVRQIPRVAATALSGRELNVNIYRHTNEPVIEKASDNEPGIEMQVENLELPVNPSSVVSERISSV

D(2) dopamine receptor = D(2) dopamine receptor (Homo sapiens, UniProt P14416); assay: Inhibition of [3H]spiperone binding to Dopamine receptor D2; outline: as §2
D(4) dopamine receptor = target: T5, D(4) dopamine receptor (Homo sapiens, UniProt P21917); assay: Inhibition of [3H]spiperone binding to Dopamine receptor D4; outline: as §2
T5 sequence (P21917 whole entry): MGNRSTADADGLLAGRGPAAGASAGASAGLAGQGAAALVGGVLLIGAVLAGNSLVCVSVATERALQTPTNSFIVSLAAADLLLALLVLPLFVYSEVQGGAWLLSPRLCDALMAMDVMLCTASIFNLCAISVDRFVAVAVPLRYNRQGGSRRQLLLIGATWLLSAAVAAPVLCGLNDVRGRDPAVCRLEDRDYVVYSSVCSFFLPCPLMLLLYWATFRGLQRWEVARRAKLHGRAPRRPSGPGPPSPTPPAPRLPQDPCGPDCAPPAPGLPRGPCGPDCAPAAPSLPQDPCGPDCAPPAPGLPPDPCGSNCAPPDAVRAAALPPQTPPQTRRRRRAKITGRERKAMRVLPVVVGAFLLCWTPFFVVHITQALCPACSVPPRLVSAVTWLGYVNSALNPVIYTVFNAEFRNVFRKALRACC

Histamine H1 receptor = Histamine H1 receptor (Homo sapiens, UniProt P35367); assay: Inhibition of [3H]pyrilamine binding to Histamine H1 receptor
Outline: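 Radioligand competition on membranes from a cell line transfected with the human target, incubated under optimized conditions. Stopped by rapid filtration. Ki by Cheng-Prusoff.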

[12] = target: 5-hydroxytryptamine receptor 7 (Homo sapiens, UniProt P34969); assay: Inhibition of [3H]5-HT binding to 5-hydroxytryptamine 7 receptor; outline: as §2
Chain of 5-hydroxytryptamine receptor 7 (P34969 whole entry): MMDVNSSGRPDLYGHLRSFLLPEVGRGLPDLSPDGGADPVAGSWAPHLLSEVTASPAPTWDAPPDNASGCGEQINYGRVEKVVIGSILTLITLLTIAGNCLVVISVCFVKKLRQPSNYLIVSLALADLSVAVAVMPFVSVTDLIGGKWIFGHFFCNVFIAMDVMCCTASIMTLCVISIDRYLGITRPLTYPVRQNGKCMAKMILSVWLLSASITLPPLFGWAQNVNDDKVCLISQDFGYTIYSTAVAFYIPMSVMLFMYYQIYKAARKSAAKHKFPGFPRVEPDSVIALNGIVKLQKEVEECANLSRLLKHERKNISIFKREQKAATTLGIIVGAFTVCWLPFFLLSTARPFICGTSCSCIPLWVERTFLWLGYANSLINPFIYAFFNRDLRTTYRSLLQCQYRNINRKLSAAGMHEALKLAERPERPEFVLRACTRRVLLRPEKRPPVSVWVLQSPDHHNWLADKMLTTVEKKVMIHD

Chain of Norepinephrine transporter (Q9WTR4 whole entry): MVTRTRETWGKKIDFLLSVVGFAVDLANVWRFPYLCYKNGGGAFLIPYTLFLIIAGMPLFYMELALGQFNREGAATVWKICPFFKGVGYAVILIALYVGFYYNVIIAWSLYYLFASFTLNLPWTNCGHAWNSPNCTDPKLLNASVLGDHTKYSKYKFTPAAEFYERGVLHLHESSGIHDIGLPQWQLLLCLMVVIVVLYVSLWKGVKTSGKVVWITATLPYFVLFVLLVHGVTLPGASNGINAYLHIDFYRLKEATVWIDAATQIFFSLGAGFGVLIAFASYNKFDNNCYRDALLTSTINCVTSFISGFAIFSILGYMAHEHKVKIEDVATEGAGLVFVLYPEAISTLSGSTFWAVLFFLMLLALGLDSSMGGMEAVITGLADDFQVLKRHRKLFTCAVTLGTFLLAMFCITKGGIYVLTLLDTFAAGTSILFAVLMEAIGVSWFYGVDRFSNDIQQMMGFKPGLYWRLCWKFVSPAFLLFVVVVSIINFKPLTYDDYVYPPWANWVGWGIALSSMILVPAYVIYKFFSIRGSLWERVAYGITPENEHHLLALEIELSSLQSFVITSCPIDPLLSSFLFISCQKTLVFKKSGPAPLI
Chain of Sodium-dependent dopamine transporter (P23977 whole entry): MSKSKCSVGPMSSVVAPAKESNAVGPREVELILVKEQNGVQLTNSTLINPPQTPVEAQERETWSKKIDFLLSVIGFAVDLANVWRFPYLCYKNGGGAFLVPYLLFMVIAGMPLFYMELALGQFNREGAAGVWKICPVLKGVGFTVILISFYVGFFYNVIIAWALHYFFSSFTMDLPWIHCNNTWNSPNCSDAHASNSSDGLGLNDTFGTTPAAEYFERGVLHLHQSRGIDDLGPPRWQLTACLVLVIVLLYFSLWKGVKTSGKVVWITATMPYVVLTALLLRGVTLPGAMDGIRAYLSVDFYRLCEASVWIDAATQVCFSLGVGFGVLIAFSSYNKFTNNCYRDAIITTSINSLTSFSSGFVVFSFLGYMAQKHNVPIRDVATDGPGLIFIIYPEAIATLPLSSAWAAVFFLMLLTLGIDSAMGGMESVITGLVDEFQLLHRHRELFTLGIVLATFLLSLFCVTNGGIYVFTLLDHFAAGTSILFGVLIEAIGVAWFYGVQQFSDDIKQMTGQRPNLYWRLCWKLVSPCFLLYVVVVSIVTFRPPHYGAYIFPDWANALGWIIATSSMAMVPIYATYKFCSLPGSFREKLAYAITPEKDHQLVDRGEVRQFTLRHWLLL
Chain of D(2) dopamine receptor (P14416 whole entry): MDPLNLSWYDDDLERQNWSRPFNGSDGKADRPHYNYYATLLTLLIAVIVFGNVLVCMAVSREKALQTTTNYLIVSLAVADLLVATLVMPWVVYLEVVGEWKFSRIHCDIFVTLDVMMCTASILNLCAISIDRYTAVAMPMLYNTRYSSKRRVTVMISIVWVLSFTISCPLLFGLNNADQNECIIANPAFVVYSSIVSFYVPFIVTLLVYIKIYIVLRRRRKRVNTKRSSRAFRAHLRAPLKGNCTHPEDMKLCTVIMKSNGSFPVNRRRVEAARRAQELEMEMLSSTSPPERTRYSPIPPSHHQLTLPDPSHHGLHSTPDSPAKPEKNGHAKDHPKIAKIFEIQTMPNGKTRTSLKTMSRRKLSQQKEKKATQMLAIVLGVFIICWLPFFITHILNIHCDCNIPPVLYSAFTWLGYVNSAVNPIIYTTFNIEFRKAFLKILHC
Chain of Histamine H1 receptor (P35367 whole entry): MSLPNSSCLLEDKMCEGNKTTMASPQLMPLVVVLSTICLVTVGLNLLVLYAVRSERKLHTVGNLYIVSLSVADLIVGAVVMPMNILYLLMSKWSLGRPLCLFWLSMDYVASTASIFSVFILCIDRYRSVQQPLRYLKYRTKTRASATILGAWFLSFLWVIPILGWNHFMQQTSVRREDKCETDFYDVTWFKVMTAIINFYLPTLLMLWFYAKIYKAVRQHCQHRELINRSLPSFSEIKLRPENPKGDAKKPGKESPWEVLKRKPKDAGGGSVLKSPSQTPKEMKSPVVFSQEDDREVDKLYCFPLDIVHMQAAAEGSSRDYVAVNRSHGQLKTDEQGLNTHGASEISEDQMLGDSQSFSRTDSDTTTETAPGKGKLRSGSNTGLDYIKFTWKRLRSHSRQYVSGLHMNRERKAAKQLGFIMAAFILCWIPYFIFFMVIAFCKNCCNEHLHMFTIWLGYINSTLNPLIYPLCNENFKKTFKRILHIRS
Chain of 5-hydroxytryptamine receptor 2A (P28223 whole entry): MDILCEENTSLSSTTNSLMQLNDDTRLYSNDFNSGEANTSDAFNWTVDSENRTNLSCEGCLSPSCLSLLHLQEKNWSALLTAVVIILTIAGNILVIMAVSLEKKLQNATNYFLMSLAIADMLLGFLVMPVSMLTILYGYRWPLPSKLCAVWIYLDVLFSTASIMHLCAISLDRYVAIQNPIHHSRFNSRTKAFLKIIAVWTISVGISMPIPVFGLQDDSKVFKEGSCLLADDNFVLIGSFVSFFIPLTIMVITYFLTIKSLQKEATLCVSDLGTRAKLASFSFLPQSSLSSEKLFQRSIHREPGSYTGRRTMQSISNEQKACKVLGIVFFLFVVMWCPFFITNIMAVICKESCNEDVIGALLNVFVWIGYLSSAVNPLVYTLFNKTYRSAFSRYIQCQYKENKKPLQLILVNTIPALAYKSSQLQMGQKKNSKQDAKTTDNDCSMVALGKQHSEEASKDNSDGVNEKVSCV
Chain of Sodium-dependent serotonin transporter (P31645 whole entry): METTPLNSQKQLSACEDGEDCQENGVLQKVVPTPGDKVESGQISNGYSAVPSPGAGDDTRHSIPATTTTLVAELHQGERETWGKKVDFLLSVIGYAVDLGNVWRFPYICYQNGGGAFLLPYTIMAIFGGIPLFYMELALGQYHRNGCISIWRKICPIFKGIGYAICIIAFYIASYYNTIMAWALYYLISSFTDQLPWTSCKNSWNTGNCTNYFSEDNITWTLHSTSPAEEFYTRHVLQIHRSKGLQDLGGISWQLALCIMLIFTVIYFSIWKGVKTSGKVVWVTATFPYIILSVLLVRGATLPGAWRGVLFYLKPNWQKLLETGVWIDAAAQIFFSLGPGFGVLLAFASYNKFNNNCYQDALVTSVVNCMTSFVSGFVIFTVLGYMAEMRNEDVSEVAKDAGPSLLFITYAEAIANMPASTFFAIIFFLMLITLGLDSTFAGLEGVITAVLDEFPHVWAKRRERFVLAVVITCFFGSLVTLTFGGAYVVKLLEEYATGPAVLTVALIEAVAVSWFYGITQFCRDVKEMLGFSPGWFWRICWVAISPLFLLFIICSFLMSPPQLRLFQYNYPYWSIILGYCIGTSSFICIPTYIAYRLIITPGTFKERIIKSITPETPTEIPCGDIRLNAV

SMILES	ED50 (Rattus norvegicus [1])	ED50 (Rattus norvegicus [2])	Ki [3]	Ki [4]	ED50 (Rattus norvegicus [5])	Ki [6]	Ki [7]	Ki [8]	Ki [9]	Ki [10]	Ki [11]	Ki (D(2) dopamine receptor)	Ki (D(4) dopamine receptor)	Ki (Histamine H1 receptor)	Ki [12]
COc1cc2c(cc1OC)C1=NO[C@@H](CN3CCN(C/C=C(\C)c4ccccc4)CC3)[C@@H]1CN2	7.9 mg/kg	2.5 mg/kg	15 nM	3.6 nM	–	–	–	–	–	–	–	–	–	–	–
COc1cccc2c1CCC[C@H]2CN(C)CCc1ccc2ccoc2c1	–	–	–	–	> 10 mg/kg	> 1000 nM	> 1000 nM	> 1000 nM	> 1000 nM	> 1000 nM	> 1000 nM	> 1000 nM	234 nM	> 1000 nM	–
Fc1ccc2c(c1)CC(CC1CN=CN1)C2 (stereo not drawn)	–	–	–	–	–	> 1000 nM	> 1000 nM	365 nM	> 1000 nM	770 nM	> 1000 nM	> 1000 nM	–	> 1000 nM	> 1000 nM
